Legend:
[1] = ST_JUDE: Cytotoxicity using luciferase to measure ATP as an indicator of the viability of human foreskin fibroblast cells (BJ); assay type: toxicity, cell-based
Trypanosoma brucei = test: ST_JUDE: Cytotoxicity using luciferase to measure ATP as an indicator of the viability of Trypanosoma brucei; assay type: functional, organism-based
Plasmodium falciparum [2] = test: ST_JUDE: Cytotoxicity against Plasmodium falciparum 3D7; assay type: functional, organism-based
Outline: (§1)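 Asexual P. falciparum grown in human erythrocytes, exposed to compounds for 72 h, and growth read as the DNA quantity in treated versus control cultures. Dose-response run at 12 concentrations from 10 μM to 5 nM.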

Plasmodium falciparum [3] = test: ST_JUDE: Cytotoxicity against Plasmodium falciparum SB-A6; assay type: functional, organism-based
Plasmodium falciparum [4] = test: ST_JUDE: Cytotoxicity against Plasmodium falciparum W2; assay type: functional, organism-based
Leishmania major = test: ST_JUDE: Cytotoxicity using Alamar Blue to measure viability of Leishmania major; assay type: functional, organism-based
Outline: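 L. major promastigotes; drug susceptibility read with Alamar Blue.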

[5] = ST_JUDE: Cytotoxicity using luciferase to measure ATP as an indicator of the viability of human epithelial embryonic kidney cells (HEK293); assay type: toxicity, cell-based
Plasmodium falciparum [6] = test: ST_JUDE: Plasmodium falciparum K1 EC50 (uM) as measured by SYBR green dye; assay type: functional, organism-based
Plasmodium falciparum [7] = test: ST_JUDE: Plasmodium falciparum 3D7 EC50 (uM) as measured by SYBR green dye; assay type: functional, organism-based
Plasmodium falciparum [8] = test: ST_JUDE: Cytotoxicity against Plasmodium falciparum Dd2; assay type: functional, organism-based
Plasmodium falciparum [9] = test: ST_JUDE: Cytotoxicity against Plasmodium falciparum K1; assay type: functional, organism-based; outline: as §1
Plasmodium falciparum [10] = test: ST_JUDE: Cytotoxicity against Plasmodium falciparum V1/S; assay type: functional, organism-based
[11] = ST_JUDE: Cytotoxicity using luciferase to measure ATP as an indicator of the viability of human epithelial hepatocellular carcinoma cells (HepG2); assay type: toxicity, cell-based
Toxoplasma gondii = test: ST_JUDE: Growth inhibition of to Toxoplasma gondii, in human U-2OS cells, as measured by luciferase.; assay type: functional, organism-based; conditions: RH, U2OS
Outline: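 T. gondii parasites engineered to express luciferase; drug sensitivity read by luminescence.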

[12] = ST_JUDE: Cytotoxicity using luciferase to measure ATP as an indicator of the viability of human Burkitt''s lymphoma lymphoblast cells (Raji); assay type: toxicity, cell-based
Plasmodium falciparum [13] = test: ST_JUDE: Cytotoxicity against Plasmodium falciparum D10 transfected with yeast DHOD; assay type: functional, organism-based

Row | SMILES | EC50 (Plasmodium falciparum [6]) [nM] | EC50 (Plasmodium falciparum [7]) [nM] | EC50 [1] [nM] | EC50 (Trypanosoma brucei) [nM] | EC50 (Plasmodium falciparum [2]) [nM] | EC50 (Plasmodium falciparum [3]) [nM] | EC50 (Plasmodium falciparum [4]) [nM] | EC50 (Leishmania major) [nM] | EC50 [5] [nM] | EC50 (Plasmodium falciparum [8]) [nM] | EC50 (Plasmodium falciparum [9]) [nM] | EC50 (Plasmodium falciparum [10]) [nM] | EC50 [11] [nM] | EC50 (Toxoplasma gondii) [nM] | EC50 [12] [nM] | EC50 (Plasmodium falciparum [13]) [nM]
1 | COc1ccccc1/N=C1\C=C(NS(=O)(=O)c2ccc(C(C)C)cc2)c2ccccc2C1=O | 132 | 598 | > 34500 | 1790 | 450 | 190 | > 8870 | > 14800 | > 34500 | 627 | 290 | 280 | > 34500 | > 18900 | > 34500 | 343
2 | CC(C)c1ccc(S(=O)(=O)NC2=C/C(=N\c3ccc(O)cc3)C(=O)c3ccccc32)cc1 | 125 | 346 | 3580 | 750 | 547 | 290 | 823 | > 14900 | 5470 | 946 | 425 | 836 | 2220 | > 19000 | 3020 | 288
3 | COc1cccc(NC(=O)C2c3ccccc3C(=O)N(CC(C)C)C2c2cccs2)c1 (stereo unspecified) |  | 175 | > 40800 | 7540 |  |  |  | > 17500 | > 40800 |  |  |  | > 40800 | > 22300 | > 40800 | 
4 | CCOc1ccc(N(C(C)=O)C2=C(N(C)C)C(=O)c3ccccc3C2=O)cc1 | 7.5 | 5.5 | 11200 | 1240 | 2.7 | 1 | 8.5 | > 12900 | > 30200 | 6.3 | 3.5 | 5.5 | 4820 | 10600 | 354 | 1
5 | C=CC[n+]1c(C=C2C=CN(CC)C=C2)sc2ccccc21 | 305 | 425 | > 28200 | 1510 | 1000 | 1310 | > 7250 | 20.8 | > 28200 | 696 | > 7250 | 1270 | > 28200 | > 15500 | 1240 | 1290
6 | C=CCN1C=CC=C/C1=C\c1sc2ccccc2[n+]1C | 1200 | 1990 | > 35400 | 10700 | 1190 | 2980 | 6160 | 50.3 | > 35400 |  | 940 | > 9080 | > 35400 | > 19400 | 8340 | 5690
7 | COC(=O)C1=CNC=C(C(=O)OC)C1c1ccc(Cl)c(Cl)c1 | 1670 | 843 | > 45800 | 17100 | 772 | > 11800 | 900 | > 19600 | > 45800 | 780 | 1360 | 1780 | > 45800 | > 25100 | > 45800 | > 11800

The remaining compounds from weak to strong by EC50 (Plasmodium falciparum [7]), led by results:

Row | EC50 (Plasmodium falciparum [6]) [nM] | EC50 (Plasmodium falciparum [7]) [nM] | SMILES | EC50 [1] [nM] | EC50 (Trypanosoma brucei) [nM] | EC50 (Plasmodium falciparum [2]) [nM] | EC50 (Plasmodium falciparum [3]) [nM] | EC50 (Plasmodium falciparum [4]) [nM] | EC50 (Leishmania major) [nM] | EC50 [5] [nM] | EC50 (Plasmodium falciparum [8]) [nM] | EC50 (Plasmodium falciparum [9]) [nM] | EC50 (Plasmodium falciparum [10]) [nM] | EC50 [11] [nM] | EC50 (Toxoplasma gondii) [nM] | EC50 [12] [nM] | EC50 (Plasmodium falciparum [13]) [nM]
8 | 715 | 1260 | CCCCCCn1c(=N)n(CC(O)COc2ccccc2C)c2ccccc21 (stereo unspecified) | 16800 | 3730 | 2200 | 4670 | 1290 | > 23400 | 20300 | 1110 | 1430 | 2090 | 6980 | 13900 | 12600 | 6570
9 | 181 | 334 | C=CCn1c(=N)n(CC(O)c2ccc(Cl)c(Cl)c2)c2ccccc21 (stereo unspecified) | > 44700 | 8340 | 1080 | 2530 | 512 | > 19100 | 39200 | 434 | 602 | 788 | 16400 | > 24500 | 26400 | 2630
10 | 42.4 | 59 | CCCCN(CCCC)CC(O)COc1ccccc1C(=O)Nc1ccccc1 (stereo unspecified) | > 53200 | 21300 | 108 | 144 | 202 | > 22800 | > 53200 | 69.2 | 39.3 | 54.5 | > 53200 | > 29200 | > 53200 | 163
